Columns and labels:
Hepatitis C virus [1] = test: Selectivity ratio of EC50 for Hepatitis C virus genotype 1b N expressing NS3 R155Q mutant infected in human HuH7 cells to EC50 for Hepatitis C virus genotype 1b N expressing wild type NS3 infected in human HuH7 cells at 100 nM; format: functional, Hepacivirus hominis, genotype 1b strain N, Huh-7
Hepatitis C virus [2] = test: Selectivity ratio of EC50 for Hepatitis C virus genotype 1b N expressing NS3 D168V mutant infected in human HuH7 cells to EC50 for Hepatitis C virus genotype 1b N expressing wild type NS3 infected in human HuH7 cells; format: functional, Hepacivirus hominis, genotype 1b strain N, Huh-7
How it was run: (§1)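 Change in resistance: mutant replicon EC50 divided by wild-type 1b N replicon EC50 for the same drug. Both EC50s come from 4-day transient-replication assays in electroporated Huh7 cells with a firefly luciferase read-out, fitted from triplicate-well means. Mean of at least three experiments.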

Hepatitis C virus [3] = test: Selectivity ratio of EC50 for Hepatitis C virus genotype 1b N expressing NS3 R155Q mutant infected in human HuH7 cells to EC50 for Hepatitis C virus genotype 1b N expressing wild type NS3 infected in human HuH7 cells; format: functional, Hepacivirus hominis, genotype 1b strain N, Huh-7; how it was run: as §1
Hepatitis C virus [4] = test: Selectivity ratio of EC50 for Hepatitis C virus genotype 1b N expressing NS3 V36M/R155K double mutant infected in human HuH7 cells to EC50 for Hepatitis C virus genotype 1b N expressing wild type NS3 infected in human HuH7 cells; format: functional, Hepacivirus hominis, genotype 1b strain N, Huh-7; how it was run: as §1
Hepatitis C virus [5] = test: Selectivity ratio of EC50 for Hepatitis C virus genotype 1b N expressing NS3 D168V mutant infected in human HuH7 cells to EC50 for Hepatitis C virus genotype 1b N expressing wild type NS3 infected in human HuH7 cells at 10 nM; format: functional, Hepacivirus hominis, genotype 1b strain N, Huh-7
Hepatitis C virus [6] = test: Selectivity ratio of EC50 for Hepatitis C virus genotype 1b N expressing NS3 V170A mutant infected in human HuH7 cells to EC50 for Hepatitis C virus genotype 1b N expressing wild type NS3 infected in human HuH7 cells; format: functional, Hepacivirus hominis, genotype 1b strain N, Huh-7; how it was run: as §1
Hepatitis C virus [7] = test: Selectivity ratio of EC50 for Hepatitis C virus genotype 1b N expressing NS3 R155K mutant infected in human HuH7 cells to EC50 for Hepatitis C virus genotype 1b N expressing wild type NS3 infected in human HuH7 cells at 10 nM; format: functional, Hepacivirus hominis, genotype 1b strain N, Huh-7
Hepatitis C virus [8] = test: Selectivity ratio of EC50 for Hepatitis C virus genotype 1b N expressing NS3 R155K mutant infected in human HuH7 cells to EC50 for Hepatitis C virus genotype 1b N expressing wild type NS3 infected in human HuH7 cells at 100 nM; format: functional, Hepacivirus hominis, genotype 1b strain N, Huh-7
Hepatitis C virus [9] = test: Selectivity ratio of EC50 for Hepatitis C virus genotype 1b N expressing NS3 R155K mutant infected in human HuH7 cells to EC50 for Hepatitis C virus genotype 1b N expressing wild type NS3 infected in human HuH7 cells; format: functional, Hepacivirus hominis, genotype 1b strain N, Huh-7; how it was run: as §1
Hepatitis C virus [10] = test: Selectivity ratio of EC50 for Hepatitis C virus genotype 1b N expressing NS3 A156T mutant infected in human HuH7 cells to EC50 for Hepatitis C virus genotype 1b N expressing wild type NS3 infected in human HuH7 cells at 10 nM; format: functional, Hepacivirus hominis, genotype 1b strain N, Huh-7
Hepatitis C virus [11] = test: Antiviral activity against wild-type Hepatitis C virus genotype 1b N infected in human Huh7 cells; format: functional, organism-based, Hepacivirus hominis; conditions: genotype 1b strain N, Huh-7
How it was run: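 Transient replication: firefly-luciferase replicon RNA (genotype 1b N strain) transcribed in vitro and electroporated into Huh7 cells, plated in DMEM with 10% FBS. Luciferase read at 4 h to gauge transfection/translation. Drug dilutions added to a second plate set, incubated 4 days at 37°C, then luciferase measured. Triplicate samples per experiment; EC50 fitted from means; at least three experiments.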

Hepatitis C virus [12] = test: Selectivity ratio of EC50 for Hepatitis C virus genotype 1b N expressing NS3 D168V mutant infected in human HuH7 cells to EC50 for Hepatitis C virus genotype 1b N expressing wild type NS3 infected in human HuH7 cells at 100 nM; format: functional, Hepacivirus hominis, genotype 1b strain N, Huh-7
Hepatitis C virus [13] = test: Selectivity ratio of EC50 for Hepatitis C virus genotype 1b N expressing NS3 A156T mutant infected in human HuH7 cells to EC50 for Hepatitis C virus genotype 1b N expressing wild type NS3 infected in human HuH7 cells at 100 nM; format: functional, Hepacivirus hominis, genotype 1b strain N, Huh-7
Hepatitis C virus [14] = test: Selectivity ratio of EC50 for Hepatitis C virus genotype 1b N expressing NS3 T54A mutant infected in human HuH7 cells to EC50 for Hepatitis C virus genotype 1b N expressing wild type NS3 infected in human HuH7 cells; format: functional, Hepacivirus hominis, genotype 1b strain N, Huh-7; how it was run: as §1
Hepatitis C virus [15] = test: Selectivity ratio of EC50 for Hepatitis C virus genotype 1b N expressing NS3 A156V mutant infected in human HuH7 cells to EC50 for Hepatitis C virus genotype 1b N expressing wild type NS3 infected in human HuH7 cells; format: functional, Hepacivirus hominis, genotype 1b strain N, Huh-7; how it was run: as §1
Hepatitis C virus [16] = test: Selectivity ratio of EC50 for Hepatitis C virus genotype 1b N expressing NS3 V170A mutant infected in human HuH7 cells to EC50 for Hepatitis C virus genotype 1b N expressing wild type NS3 infected in human HuH7 cells at 10 nM; format: functional, Hepacivirus hominis, genotype 1b strain N, Huh-7
Hepatitis C virus [17] = test: Selectivity ratio of EC50 for Hepatitis C virus genotype 1b N expressing NS3 A156S mutant infected in human HuH7 cells to EC50 for Hepatitis C virus genotype 1b N expressing wild type NS3 infected in human HuH7 cells; format: functional, Hepacivirus hominis, genotype 1b strain N, Huh-7; how it was run: as §1
Hepatitis C virus [18] = test: Selectivity ratio of EC50 for Hepatitis C virus genotype 1b N expressing NS3 V36M mutant infected in human HuH7 cells to EC50 for Hepatitis C virus genotype 1b N expressing wild type NS3 infected in human HuH7 cells; format: functional, Hepacivirus hominis, genotype 1b strain N, Huh-7; how it was run: as §1
Hepatitis C virus [19] = test: Selectivity ratio of EC50 for Hepatitis C virus genotype 1b N expressing NS3 D168A mutant infected in human HuH7 cells to EC50 for Hepatitis C virus genotype 1b N expressing wild type NS3 infected in human HuH7 cells; format: functional, Hepacivirus hominis, genotype 1b strain N, Huh-7; how it was run: as §1
Hepatitis C virus [20] = test: Selectivity ratio of EC50 for Hepatitis C virus genotype 1b N expressing NS3 A156T mutant infected in human HuH7 cells to EC50 for Hepatitis C virus genotype 1b N expressing wild type NS3 infected in human HuH7 cells; format: functional, Hepacivirus hominis, genotype 1b strain N, Huh-7; how it was run: as §1
Hepatitis C virus [21] = test: Selectivity ratio of EC50 for Hepatitis C virus genotype 1b N expressing NS3 V170A mutant infected in human HuH7 cells to EC50 for Hepatitis C virus genotype 1b N expressing wild type NS3 infected in human HuH7 cells at 100 nM; format: functional, Hepacivirus hominis, genotype 1b strain N, Huh-7
Hepatitis C virus [22] = test: Selectivity ratio of EC50 for Hepatitis C virus genotype 1b N expressing NS3 R155Q mutant infected in human HuH7 cells to EC50 for Hepatitis C virus genotype 1b N expressing wild type NS3 infected in human HuH7 cells at 10 nM; format: functional, Hepacivirus hominis, genotype 1b strain N, Huh-7
Hepatitis C virus [23] = test: Selectivity ratio of EC50 for Hepatitis C virus genotype 1b N expressing NS3 R155K mutant infected in human HuH7 cells to EC50 for Hepatitis C virus genotype 1b N expressing wild type NS3 infected in human HuH7 cells at >10 nM; format: functional, Hepacivirus hominis, genotype 1b strain N, Huh-7

Compound | Ratio EC50 (Hepatitis C virus [2]) | Ratio EC50 (Hepatitis C virus [3]) | Ratio EC50 (Hepatitis C virus [4]) | Ratio EC50 (Hepatitis C virus [6]) | Ratio EC50 (Hepatitis C virus [9]) | EC50 (Hepatitis C virus [11]) [nM] | Ratio EC50 (Hepatitis C virus [14]) | Ratio EC50 (Hepatitis C virus [15]) | Ratio EC50 (Hepatitis C virus [17]) | Ratio EC50 (Hepatitis C virus [18]) | Ratio EC50 (Hepatitis C virus [19]) | Ratio EC50 (Hepatitis C virus [20]) | also measured
COc1ccc2c(O[C@@H]3C[C@H]4C(=O)N[C@]5(C(=O)O)C[C@H]5/C=C\CCCCC[C@H](NC(=O)OC5CCCC5)C(=O)N4C3)cc(-c3csc(NC(C)C)n3)nc2c1 [CILUPREVIR] | 193.6 | 29.6 | 139.9 | 1.5 | 147.5 | 1.5 | 0.6 | 445 | 28 | 0.8 | 63.3 | 366.6 | Ratio EC50 (Hepatitis C virus [1]): 660; Ratio EC50 (Hepatitis C virus [5]): 7; Ratio EC50 (Hepatitis C virus [7]): 7; Ratio EC50 (Hepatitis C virus [8]): 660; Ratio EC50 (Hepatitis C virus [10]): 7; Ratio EC50 (Hepatitis C virus [12]): 660; Ratio EC50 (Hepatitis C virus [13]): 660; Ratio EC50 (Hepatitis C virus [16]): 7; Ratio EC50 (Hepatitis C virus [21]): 660; Ratio EC50 (Hepatitis C virus [22]): 7
CC(C)(C)OC(=O)N[C@H]1CCCCC/C=C\[C@@H]2C[C@@]2(C(=O)NS(=O)(=O)C2CC2)NC(=O)[C@@H]2C[C@@H](OC(=O)N3Cc4cccc(F)c4C3)CN2C1=O [DANOPREVIR] | 14.9 | 6.1 | 55.7 | 1.2 | 89.3 | 0.3 | 0.9 | 7.1 | 40 | 0.7 | 14 | 96 | Ratio EC50 (Hepatitis C virus [23]): 33
CCC[C@H](NC(=O)[C@@H]1[C@H]2CCC[C@H]2CN1C(=O)[C@@H](NC(=O)[C@@H](NC(=O)c1cnccn1)C1CCCCC1)C(C)(C)C)C(=O)C(=O)NC1CC1 [TELAPREVIR] | 0.2 | 1.3 | 3.3 | – | 5.4 | 320 | 6.7 | 63.1 | 19 | 0.7 | 0.1 | 96.3 | –
